Reference: article PMC8020290 (Journal of Ginseng Research, 2020)
Like-named read-outs stand apart in the source and are kept apart here. Marks after values point to notes of the source that are not given here.

Legend:
[1] = format: in vivo, Sprague Dawley rats; conditions: for AUC: 0 to 48 h; for AUC / Cmax / half-life / Tmax / T1/2: plasma after intragastric ginsenoside Rb1 100 mg/kg, mean ± SE; for AUC increase compared with the control group: after intragastric ginsenoside Rb1 100 mg/kg
How it was run: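 Male SD rats (200 ± 20 g, n = 8/group) were gavaged daily for two weeks with prebiotic fibre at 1.0 g/d/rat, or sterile water (10 ml/kg). After an overnight fast, test compound was given intragastrically at 100 mg/kg. Ophthalmic plexus blood was drawn at 0.25–48 h. Plasma was acetone-precipitated with a saikosaponin A internal standard and run on positive-mode UPLC-ESI-QqQ-MS/MS. AUC0–48h came from non-compartmental analysis, mean ± SE, ANOVA/Bonferroni.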

[2] = cited from earlier work
intestinal microflora = conditions: after colimycin 20 mg/kg/day; decreased from 22.1 ± 1.2%; cited from earlier work
[3] = FOS group (1.0 g/d/rat, two weeks)
[4] = Fibersol-2 group (1.0 g/d/rat, two weeks)
[5] = GOS group (1.0 g/d/rat, two weeks)
[6] = Sprague-Dawley, rat, plasma, po, 100 mg/kg, Cmax, FOS group (1.0 g/d/rat, two weeks)
[7] = Sprague-Dawley, rat, plasma, po, 100 mg/kg, Cmax, Fibersol-2 group (1.0 g/d/rat, two weeks)
[8] = Sprague-Dawley, rat, plasma, po, 100 mg/kg, Cmax, GOS group (1.0 g/d/rat, two weeks)
[9] = Sprague-Dawley, rat, plasma, po, 100 mg/kg, T1/2, FOS group (1.0 g/d/rat, two weeks)
[10] = Sprague-Dawley, rat, plasma, po, 100 mg/kg, T1/2, Fibersol-2 group (1.0 g/d/rat, two weeks)
[11] = Sprague-Dawley, rat, plasma, po, 100 mg/kg, T1/2, GOS group (1.0 g/d/rat, two weeks)
[12] = Sprague-Dawley, rat, plasma, po, 100 mg/kg, Tmax, FOS group (1.0 g/d/rat, two weeks)
[13] = Sprague-Dawley, rat, plasma, po, 100 mg/kg, Tmax, Fibersol-2 group (1.0 g/d/rat, two weeks)
[14] = Sprague-Dawley, rat, plasma, po, 100 mg/kg, Tmax, GOS group (1.0 g/d/rat, two weeks)

Row | Compound | AUC [1, 3] | AUC [1, 4] | AUC [1, 5] | AUC increase compared with the control group ([1]; FOS intervention) [times] | AUC increase compared with the control group ([1]; GOS intervention) [times] | Cmax [1, 6] [ng/mL] | Cmax [1, 7] [ng/mL] | Cmax [1, 8] [ng/mL] | half-life [1, 9] [min] | half-life [1, 10] [min] | half-life [1, 11] [min] | Tmax [1, 12] [h] | Tmax [1, 13] [h] | Tmax [1, 14] [h] | AUC increase compared with the control group ([1]; fibersol-2 intervention) [times] | oral bioavailability [2] | further results
1 | CC(C)=CCC[C@](C)(O[C@@H]1O[C@H](CO[C@@H]2O[C@H](CO)[C@@H](O)[C@H](O)[C@H]2O)[C@@H](O)[C@H](O)[C@H]1O)[C@H]1CC[C@]2(C)[C@@H]1[C@H](O)C[C@@H]1[C@@]3(C)CC[C@H](O[C@@H]4O[C@H](CO)[C@@H](O)[C@H](O)[C@H]4O[C@@H]4O[C@H](CO)[C@@H](O)[C@H](O)[C@H]4O)C(C)(C)[C@@H]3CC[C@]12C [Rb1, ginsenoside Rb1] | 34494.77 ± 8770.73^bc ng/ml∗h | 42110.46 ± 6452.33^c ng/ml∗h | 30813.79 ± 3334.99^b ng/ml∗h | 2.52 | 2.25 | 1530 ± 343 | 3880 ± 2370 | 1210 ± 126 | 1160 ± 266 | 1450 ± 289 | 1180 ± 124 | 6.3 ± 2.82 | 1 ± 1.12 | 3.2 ± 3.55 | 3.07 | 0.28–1.18% | –
2 | colimycin | – | – | – | – | – | – | – | – | – | – | – | – | – | – | – | – | ginsenoside Rb1-hydrolysing activity by intestinal microflora (intestinal microflora): 4.7 ± 2.7%

Now from value to compound, other results behind:

Row | AUC [1, 3] | AUC [1, 4] | AUC [1, 5] | AUC increase compared with the control group ([1]; FOS intervention) [times] | AUC increase compared with the control group ([1]; GOS intervention) [times] | Cmax [1, 6] [ng/mL] | Cmax [1, 7] [ng/mL] | Cmax [1, 8] [ng/mL] | half-life [1, 9] [min] | half-life [1, 10] [min] | half-life [1, 11] [min] | Tmax [1, 12] [h] | Tmax [1, 13] [h] | Tmax [1, 14] [h] | AUC increase compared with the control group ([1]; fibersol-2 intervention) [times] | Compound | oral bioavailability [2] | further results
3 | 1616.98 ± 321.59^b ng/ml∗h | 1754.98 ± 335.76^b ng/ml∗h | 1479.93 ± 381.35^b ng/ml∗h | 1.91 | 1.74 | 110 ± 25.1 | 145 ± 67.2 | 156 ± 39 | 912 ± 310 | 621 ± 227 | 1120 ± 1080 | 7.6 ± 0.89 | 7.6 ± 1.67 | 6.4 ± 0.89 | 2.06 | CC(C)=CCC[C@](C)(O[C@@H]1O[C@H](CO)[C@@H](O)[C@H](O)[C@H]1O)[C@H]1CC[C@]2(C)[C@@H]1[C@H](O)C[C@@H]1[C@@]3(C)CC[C@H](O[C@@H]4O[C@H](CO)[C@@H](O)[C@H](O)[C@H]4O[C@@H]4O[C@H](CO)[C@@H](O)[C@H](O)[C@H]4O)C(C)(C)[C@@H]3CC[C@]12C [Rd, ginsenoside Rd] | – | –
4 | 1056.88 ± 173.22^ab ng/ml∗h | 1251.99 ± 740.67^b ng/ml∗h | 1434.71 ± 415.30^b ng/ml∗h | – | 2.42 | – | – | – | – | – | – | – | – | – | 2.11 | CC(C)=CCC[C@](C)(O[C@@H]1O[C@H](CO)[C@@H](O)[C@H](O)[C@H]1O)[C@H]1CC[C@]2(C)[C@@H]1[C@H](O)C[C@@H]1[C@@]3(C)CC[C@H](O)C(C)(C)[C@@H]3CC[C@]12C [CK, 20-O-β-D-glucopyranosyl-20(S)-protopanaxadiol] | 1.8–35.0% | Cmax [1, 3]: 42.94 ± 12.08^a ng/ml; T1/2 [1, 3]: 92.12 ± 158.19^a h; Tmax [1, 3]: 24.80 ± 15.60^b h; Cmax [1, 4]: 53.38 ± 25.17^a ng/ml; T1/2 [1, 4]: 50.86 ± 65.79^a h; Tmax [1, 4]: 29.00 ± 19.72^b h; Cmax [1, 5]: 57.46 ± 7.17^a ng/ml; T1/2 [1, 5]: 77.35 ± 129.14^a h; Tmax [1, 5]: 15.30 ± 11.98^ab h
5 | 200.38 ± 41.50^b ng/ml∗h | 153.78 ± 36.00^ab ng/ml∗h | 121.97 ± 29.35^a ng/ml∗h | 1.94 | – | 15.2 ± 2.49 | 35.3 ± 18.3 | 11.4 ± 3.44 | 1390 ± 2270 | 160 ± 57 | 271 ± 224 | 8 ± 1.41 | 6.8 ± 1.09 | 7.6 ± 1.67 | – | CC(C)=CCC[C@](C)(O[C@@H]1O[C@H](CO)[C@@H](O)[C@H](O)[C@H]1O)[C@H]1CC[C@]2(C)[C@@H]1[C@H](O)C[C@@H]1[C@@]3(C)CC[C@H](O[C@@H]4O[C@H](CO)[C@@H](O)[C@H](O)[C@H]4O)C(C)(C)[C@@H]3CC[C@]12C [F2, ginsenoside F2] | – | –
